Shown are actives, neighbours in structure and some others; about 2% of the full set was active somewhere.
HIF act = HIF pathway transcriptional activation | actives 0.32% (n = 300,000) | activation, % at 7.5 µM (by protocol) | U2OS HRE-luciferase reporter, luminescence; normalized: DMSO 0%, desferrioxamine 100%;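 active means mean activation of at least 10% of the iron chelator positive control signal, with at least half of replicates also reaching 10%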
ARNT-TACC3 inh = disruptors of human ARNT/TACC3 interaction; Q9Y6A5; AlphaScreen His-ARNT PAS-B/GST-TACC3 binding, luminescence; TACC3 fragment carries E629A point mutation; inhibition, % at 9.99 µM; actives 0.66% (n = 390,000);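 active means mean inhibition of replicates at least 50% and at least half of replicates each reaching 50%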;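 further: 0% = complete ARNT plus TACC3 wells and 100% = ARNT alone without TACC3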
AI-2 QS mod = modulators of Vibrio harveyi AI-2 quorum sensing system; Vibrio harveyi JMH597 AI-2 luminescence/OD600 ratio, 9 h; stronger effect = lower value; strain lacks LuxN and CqsS sensors; 0 = neutral-control median; activity change, % at 7.5 µM; actives 0.4% (n = 300,000); AID 2094; in the data active means activity change below about -75%, passing the limit was not always enough;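 further: luminescence divided by OD600 gain over 9 h not by final OD600 alone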
T cruzi repl = T. cruzi replication inhibition; T. cruzi beta-gal in NIH3T3, luminescence, 90 h; inhibition, % (no concentration beside the values); actives 1.4% (n = 300,000);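 active means mean inhibition across valid replicates above about 55%, limit read from the data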;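 further: signal also drops with host cell toxicity which is not excluded here; 0% = plate median of DMSO wells and 100% = zero luminescence signal; higher percent means less beta-gal luminescence so fewer parasites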
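assay system = mouse NIH/3T3 fibroblasts infected with β-gal-expressing T. cruzi Tulahuen C4 | input = 5,000 NIH/3T3 host cells per well | buffer or medium = DMEM plus 2% FBS | timing = 3 h host attachment, then at least 90 h co-culture | measured by = GalScreen luminescence, 60 min | evaluation = luminescence reflecting intracellular parasite burden, expressed as percent inhibition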
Active calls of the source: *; x = not tested or not shown.

SMILES | HIF act | ARNT-TACC3 inh | AI-2 QS mod | T cruzi repl
CCc1cccc(N=c2c([N+](=O)[O-])nn(-c3ccc4c(c3)OCCO4)n2O)c1 | 0 | 14 | 14 | 70*
CCCCCCCCCCn1c2c(c(=N)c3c1CCC3)CCC2 | -1 | -2 | 30 | 68*
COc1ccc(NC(=O)Nc2ccc3c(c2)[C@H]2C[C@H](CC(=O)N4CCCCC4)O[C@H](CO)[C@H]2O3)cc1 | x | -1 | x | x
CN(C)c1ccc(-c2cc(O)c3ncccc3c2)cc1 | x | 36 | x | x
C[C@H]1CN([C@@H](C)CO)C(=O)Cc2cc(NC(=O)Nc3ccc(F)cc3)ccc2O[C@@H]1CN(C)Cc1ccc(Oc2ccccc2)cc1 | x | -10 | x | x
CC(=O)Nc1ccc(Oc2nc(-c3ccccn3)nc3ccccc23)cc1 | 3 | 58* | 7 | -13
C=CCn1c(O)c(N=NC(=S)Nc2ccccc2F)c2cc(S(=O)(=O)N3CCOCC3)ccc21 | 1 | -1 | 40 | 58*
Cc1ccc2nc(C3CCCN(C(=S)Nc4ccccc4C)C3)[nH]c2c1 (stereo not given) | 0 | -2 | 21 | 67*
C[C@H](CO)N1C[C@H](C)[C@H](CN(C)Cc2ccc3c(c2)OCO3)Oc2c(NC(=O)C3CC3)cccc2C1=O | x | 3 | x | x
O=C(/C=C/c1ccc2c(c1)OCO2)Nc1cccnc1 | 11* | 1 | 20 | 2
Cc1nn(C)cc1S(=O)(=O)N1CCN(c2cccc(Cl)c2)CC1 | 0 | -5 | 27 | -6
O=C(N[C@H]1CC[C@H](CCn2cc(C3CC3)nn2)O[C@@H]1CO)c1cccnc1 | x | -23 | x | x
C[C@@H]1CCCCO[C@@H](CN(C)C)[C@@H](C)CN([C@H](C)CO)C(=O)c2cc(NS(=O)(=O)c3cn(C)cn3)ccc2O1 | x | -3 | x | x
O=C(CCN1C(=O)/C(=C/c2ccccc2)SC1=S)NCCCN1CCOCC1 | -2 | 13 | x | 55*
CC(C)CC#Cc1ccc2c(c1)O[C@@H](CN(C)C(=O)C1CCCCC1)[C@@H](C)CN([C@@H](C)CO)S2(=O)=O | x | 3 | x | x
COc1cccc(C2C3=C(N=C4SCC(=O)N42)c2ccccc2CC3)c1OC (stereo not given) | 0 | 2 | 8 | 13
Cc1c(Cl)cccc1NC(=S)N=Nc1c(O)n(CN2CCOCC2)c2ccccc12 | 1 | 17 | 44 | 63*
NS(=O)(=O)c1cccc(NS(=O)(=O)c2ccc3ccccc3c2)c1 | 4 | -9 | -97* | 1
COc1ccc(Cc2nnc(SCC(=O)NC3CCCCC3)n2C)cc1 | 70* | 7 | 26 | -17
O=C(C[C@H]1CC[C@H](NC(=O)Nc2cccc(F)c2)[C@@H](CO)O1)NCC1CCCCC1 | x | 0 | x | x
CCNC(=S)N1CCCC(c2nc3ccc(C)cc3[nH]2)C1 (stereo not given) | 0 | 2 | 11 | -25
C[C@@H]1CCCCO[C@@H](CN(C)C(=O)c2ccccc2)[C@@H](C)CN([C@@H](C)CO)C(=O)c2cc(NC(=O)Nc3ccc(F)cc3)ccc2O1 | x | 11 | x | x
CN1CCc2c(C#N)c(N3CCCCC3)nc(NCc3ccccc3)c2C1 | 0 | 9 | 38 | 56*
CC(C)C(=O)NC(=S)Nc1ccc(S(=O)(=O)N(C)Cc2ccccc2)cc1 | x | -14 | 20 | x
O=C(Nc1ccc(S(=O)(=O)N2CCOCC2)cc1)C1COc2ccccc2O1 (stereo not given) | 0 | 28 | -1 | -9
CSc1ccc(CN2CCCC(CNC(=O)c3ccc(F)cc3)C2)cc1 (stereo not given) | 0 | -1 | 8 | 63*
C/C=C/c1ccc(OCC(O)CN(C)Cc2ccc(SC)cc2)c(OC)c1 (stereo not given) | 1 | 3 | 1 | 60*

From PubChem BioAssay
